From PubChem BioAssay
KCNQ1 inh: human KCNQ1 channel inhibition; 310,000 compounds, 1.3% hits; B-score at 10 µM; AID 2642; CHO-K1 KCNQ1, FluxOR thallium flux fluorescence; active compounds read high;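 active = compounds whose thallium flux B-score, printed positive for inhibition, exceeds three library SD while starting fluorescence stays within three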;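 note: channel opened by potassium depolarization with thallium stimulus after 20 min compound exposure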
KCNK3 inh: human KCNK3 channel inhibition, primary screen. AID 602410. O14649. CHO-KCNK3 thallium flux, FluxOR fluorescence; active compounds read low. 340,000 compounds, 0.84% hits. B-score at 10 µM;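 active = B-score under library mean minus 4 SD, starting fluorescence ratio at most library mean plus 5 SD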;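 note: more negative B-score means stronger inhibition of thallium flux through KCNK3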
KCNK9 block: inhibitors of human KCNK9 two-pore domain potassium channel. AID 488922. HEK293 KCNK9, FluxOR thallium flux fluorescence; active compounds read low. B-score at 10 µM. 310,000 compounds, 1.2% hits. Q9NPC2;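 active = ratio B-score over 3 SD below the library mean, with starting fluorescence within 5 SD of its mean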;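 note: negative B-score means less thallium flux so channel inhibition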
Target sequence (Q9NPC2 whole entry, looked up, the tested form may be a part): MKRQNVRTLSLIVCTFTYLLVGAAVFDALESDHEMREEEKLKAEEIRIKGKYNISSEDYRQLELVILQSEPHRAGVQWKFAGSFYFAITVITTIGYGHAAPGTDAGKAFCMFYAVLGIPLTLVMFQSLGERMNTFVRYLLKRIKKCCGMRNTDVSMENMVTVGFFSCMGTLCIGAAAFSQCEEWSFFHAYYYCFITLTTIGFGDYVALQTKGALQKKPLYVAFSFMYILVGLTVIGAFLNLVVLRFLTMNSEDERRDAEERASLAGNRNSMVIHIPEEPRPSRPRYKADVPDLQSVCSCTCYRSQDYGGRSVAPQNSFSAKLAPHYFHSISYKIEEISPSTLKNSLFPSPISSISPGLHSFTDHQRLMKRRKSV
KCNQ1 act: human KCNQ1 channel potentiation or activation | AID 2648 | CHO-K1 KCNQ1, thallium flux FluxOR fluorescence; active compounds read high | B-score at 10 µM | 310,000 compounds, 0.35% hits | P51787;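 active = fluorescence ratio B-score, a plate-corrected score, at least three library SD, with initial intensity B-score within 5 SD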
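Material: CHO-K1 cells stably expressing KCNQ1. Medium: assay buffer for compound exposure, DMSO matched across wells. Reagent: K+/Tl+ depolarizing stimulus. Compound dosing: single-concentration screen. Times: 37 °C overnight plating, 90-min dark dye load, 20-min compound pretreatment. Technique: FluxOR Tl+ flux fluorescence.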
Kir21 block: Kir2.1 (mouse) channel inhibition | 310,000 compounds, 0.85% hits | P35561 | HEK293-Kir2.1, FluxOR thallium flux fluorescence; active compounds read low | B-score at 10 µM;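 active = fluorescence ratio B-score at or below minus 3 SD of library scores, with starting-brightness B-score within 2 SD, cut at about -4.2 in these data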;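 note: channel flux triggered by added potassium and thallium sulfate stimulus; B-score of peak minus minimum fluorescence over baseline after thallium stimulus; more negative B-score means stronger Kir2.1 block with less thallium influx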
Target sequence (P35561 whole entry, looked up): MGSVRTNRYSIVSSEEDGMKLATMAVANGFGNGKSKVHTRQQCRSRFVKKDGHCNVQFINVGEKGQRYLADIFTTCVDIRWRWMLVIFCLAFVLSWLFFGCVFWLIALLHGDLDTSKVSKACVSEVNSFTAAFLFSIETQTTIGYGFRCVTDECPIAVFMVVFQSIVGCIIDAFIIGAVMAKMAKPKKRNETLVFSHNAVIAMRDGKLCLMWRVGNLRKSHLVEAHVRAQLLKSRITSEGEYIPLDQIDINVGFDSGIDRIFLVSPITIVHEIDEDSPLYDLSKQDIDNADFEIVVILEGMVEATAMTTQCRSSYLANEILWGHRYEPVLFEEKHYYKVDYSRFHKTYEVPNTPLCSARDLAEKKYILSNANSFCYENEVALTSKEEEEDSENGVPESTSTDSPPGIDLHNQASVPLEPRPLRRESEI
hERG rescue: shields human hERG channel from block by proarrhythmic agents. Q12809. CHO-hERG, FluxOR thallium flux, dofetilide IC70 present. activation (rescue from dofetilide block), less the hit threshold, % at 10 µM. 310,000 compounds, 0.51% hits. AID 1511;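 active = activation above the mean of controls blocked by dofetilide plus 5 SD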;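 note: thallium influx through hERG after potassium depolarization seen as dye fluorescence rise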
KCNK3 confirm: confirmation of human KCNK3 two-pore domain potassium channel inhibitors | AID 651638 | 2,400 compounds, 99% hits | CHO-KCNK3 thallium flux, FluxOR fluorescence; 0% buffer, 100% carvedilol maximal block | shares compounds with KCNK3 inh | ratio percent of control, % at 10 µM;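 active = ratio percent of control, averaged over triplicates, above buffer control mean plus 5 SD, cut at about 64% in these data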;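 note: ratio is the fluorescence rise from min to max over baseline after thallium stimulus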
KCNK3 uninduced: KCNK3 inhibitor counter-screen hit in non-induced cells; shares compounds with KCNK3 inh; 2,400 compounds, 40% hits; non-induced KCNK3 parental cells, FluxOR thallium flux; active compounds read low; AID 651747; thallium flux ratio (lower = more inhibition) at 10 µM;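 active = thallium flux ratio, averaged over three wells, more than 5 SD below the buffer control mean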;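 note: host cells are CHO cells without KCNK3 induction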
Each line names hits and unclear results; the compound was inactive in the other large screens (follow-up assays come after a bar, where shown). Rows were chosen to be rich in hits. Some 3.7% of all compounds tested hit in one or more screens of this group.

Cc1ccc2oc(-c3cccc(NC(=S)NC(=O)c4cccs4)c3)nc2c1	none
COc1cccc2cc(CC(=O)c3cc(C)ccc3C)c(=O)oc12	KCNK3 inh -9.6 | KCNK3 confirm 82 | KCNK3 uninduced inactive
COc1ccccc1C(=O)N/C(=C\c1ccccc1)C(=O)NCc1ccco1	none
Cc1ccc(NC(=O)Nc2cccn(Cc3c(F)cccc3Cl)c2=O)cc1	none
COc1ccccc1N(C)S(=O)(=O)c1ccc(C(=O)Nc2cccc(Br)c2)cc1	KCNK3 inh -12.4 (no result: KCNQ1 inh, KCNK9 block, KCNQ1 act, Kir21 block, hERG rescue) | KCNK3 confirm 125.0 | KCNK3 uninduced inactive
O=C(Nc1cccc(-c2cn3c(n2)SCC3)c1)c1ccc2c(c1)OCO2	KCNK3 inh -10.6 | KCNK3 confirm 104.0 | KCNK3 uninduced inactive
O=C(c1c(Cl)cccc1Cl)N1CCN(c2ncccn2)CC1	none
O=C(NC(=S)NN1CCCCC1c1cccnc1)c1ccc(Cl)cc1Cl (stereo not drawn)	none
O=C(Nc1nc(-c2ccccc2)cs1)c1cccc([N+](=O)[O-])c1	none
O=[N+]([O-])c1cccc(CSc2ncnc3ccccc23)c1	KCNK3 inh -9.56 | KCNK3 confirm 84.0 | KCNK3 uninduced inactive
Cc1ccccc1OCC(=O)Nc1ccc([N+](=O)[O-])cc1	none
COc1ccc(C(C(=O)NC2CCCC2)N(Cc2ccco2)C(=O)c2snc(C(N)=O)c2N)cc1OC (stereo not drawn)	none
Cc1cccc(NC(=O)NC2CCCc3ccccc32)c1 (stereo not drawn)	KCNK3 inh -9.4 | KCNK3 confirm 121 | KCNK3 uninduced 0.14
CCN(CC)CCN(Cc1cc2cc3c(cc2[nH]c1=O)OCO3)C(=S)NCCOC	none
N#Cc1c(N)nc(SCC(=O)OCc2ccccc2)c(C#N)c1-c1ccco1	KCNK3 inh -11 | KCNK3 confirm 87 | KCNK3 uninduced inactive
COC(=O)c1sc(S(=O)(=O)NC(Cc2ccccc2)C(=O)O)c(C(=O)OC)c1C (stereo not drawn)	none (no result: KCNQ1 inh, KCNK9 block, KCNQ1 act, Kir21 block, hERG rescue)
O=C(CN1CCOCC1)Nc1ccc(OC(F)(F)F)cc1	none
CCOC(=O)c1ccc(NC(=O)CSc2nnc(CCc3ccc(C)o3)n2-c2ccccc2)cc1	KCNK3 inh -17 | KCNK3 confirm 90 | KCNK3 uninduced inactive
COCCN(C(=O)Nc1ccccc1OC)c1nc2ccccc2s1	KCNK3 inh -11.2 | KCNK3 confirm 114.3 | KCNK3 uninduced inactive
CC1(C)CC(=O)C=C(Nc2ccc(Cl)c(Br)c2)C1	KCNK3 inh -10 | KCNK3 confirm 114 | KCNK3 uninduced 0.15
Cc1cc(N2C3CCC2CC(O)(c2ccc(F)cc2)C3)nc(-c2ccccc2)n1 (stereo not drawn)	KCNK3 inh -10 | KCNK3 confirm 101 | KCNK3 uninduced 0.15
O=C(Nc1cccc(Cl)c1Cl)C1CCCC1	none
Cc1ccc(NC(=S)N(CCN2CCOCC2)Cc2cc3cc4c(cc3[nH]c2=O)OCO4)cc1	KCNK3 inh -10.6 | KCNK3 confirm 92.3 | KCNK3 uninduced inactive
O=C(CCC(=O)c1ccccc1)Nc1ccc(C(=O)O)cc1	none
COC(=O)c1ccc(CN2CCC(n3nccc3NC(=O)C3CCCC3)CC2)cc1	none
Cc1cc2c(=O)n(Cc3ccco3)c(SCC(=O)c3ccc(Cl)s3)nc2s1	KCNK3 inh -9.71, KCNK9 block -6.71 | KCNK3 confirm 107.7 | KCNK3 uninduced inactive
O=[N+]([O-])c1ccccc1/C=N\N1CCN(Cc2ccccc2Cl)CC1	KCNK3 inh -8.9 | KCNK3 confirm 99 | KCNK3 uninduced inactive
Cc1cccc(C(=O)NN/C=C/C(=O)c2ccccc2)c1	KCNK3 inh -9.1 | KCNK3 confirm 100 | KCNK3 uninduced inactive
Cc1cc(C)c2sc(N(CCN(C)C)C(=O)c3c(F)cccc3F)nc2c1	KCNK3 inh -9.1 | KCNK3 confirm 116 | KCNK3 uninduced inactive
CCCc1cc(=O)[nH]c(SCC(=O)Nc2ccc(OC)c(S(=O)(=O)N3CCCCC3)c2)n1	none (no result: KCNQ1 inh, KCNK9 block, KCNQ1 act, Kir21 block, hERG rescue)
COc1ccc(Nc2nc(-c3cccc([N+](=O)[O-])c3)nc3ccccc23)c(OC)c1	none
CN(C)CCCN=Cc1c(O)n(Cc2ccccc2)c(=O)c2ccccc12	KCNK3 inh -11.5, KCNK9 block -7.2 | KCNK3 confirm 97.7 | KCNK3 uninduced inactive
Cc1cc2nc(-c3cc(N4CCOCC4)ccc3[N+](=O)[O-])ccn2n1	none
Clc1cccc(-c2nc(NCCCN3CCOCC3)c3ccccc3n2)c1	KCNK3 inh -9.4 | KCNK3 confirm 91 | KCNK3 uninduced 0.15
COc1ccc(C(C(=O)NC2CCCCC2)N(Cc2ccco2)C(=O)c2ccccn2)c(OC)c1 (stereo not drawn)	none
CC1=C(C(=O)Nc2cccc(C(=O)NC(C)c3ccccc3)c2)SCCO1 (stereo not drawn)	KCNK3 inh -8.89 | KCNK3 confirm 76.0 | KCNK3 uninduced inactive
COc1ccccc1CN(C)CC(=O)Nc1ccccc1-c1ccccc1	KCNK3 inh -8.78 | KCNK3 confirm 115.7 | KCNK3 uninduced 0.137
Cc1nn2c(NC(C)C)c3c(nc2c1-c1ccccc1)CCC3	KCNK3 inh -8.9 | KCNK3 confirm 94 | KCNK3 uninduced inactive
S=C(NCCc1ccccc1)N/N=C/c1ccc(Cl)cc1	none
COCCN(C(=O)c1ccco1)c1nc(-c2ccccc2)cs1	KCNK3 inh -10.2 | KCNK3 confirm 91.7 | KCNK3 uninduced 0.152
Cc1csc(=O)n1CC(=O)OCC(=O)Nc1cc(Cl)ccc1[N+](=O)[O-]	none
CC(=O)c1ccc(N=C2C(=O)Nc3ccccc32)cc1	none
Cc1cccc(NC(=O)CN2C(=O)COc3ccc(Cl)cc32)c1	none
c1ccc(CNc2nc(N3CCN(Cc4ccccc4)CC3)nc3ccccc23)cc1	KCNQ1 inh 12, KCNK3 inh -10 | KCNK3 confirm 113 | KCNK3 uninduced inactive
CSc1cccc(NC(=O)/C=C/c2cccc(Cl)c2)c1	KCNQ1 inh 11, KCNK3 inh -11 | KCNK3 confirm 128 | KCNK3 uninduced 0.16
CCOC(=O)c1c(C)n(C)c2ccc(O)c(CN3CCN(C)CC3)c12	none
